Data reported in paper PMC12519076 (RSC Advances, 2025).
Like-named read-outs stand apart in the source and are kept apart here.

Experiments:
[1] = following intraperitoneal administration; cited from earlier work
[2] = type: in vivo, mice; details: for Detection in the brain: oral administration; for Detection in plasma: mice sacrificed 12 h after food intake
Outline: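 Male C57BL/6 mice, 7 weeks old, fed a high-fat diet with 1% w/w orange peel extract for 6 weeks, with 0.65% carnitine in drinking water. Tissues were homogenized under liquid nitrogen. Tissues, plasma (cardiac puncture, EDTA) and urine were extracted in methanol with 0.1% DMSO; taxifolin was the internal standard. Separation on a C30 column with a formic acid water/acetonitrile gradient; positive ESI, SRM. Values expressed as tissue–peel ratio.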

acetylcholinesterase = details: cortex and hippocampus; cited from earlier work
[3] = tested on: spatial learning impairments induced by Aβ1-42; details: oral administration for four weeks; cited from earlier work
[4] = type: in vivo, mice; details: by number of metabolites identified
Outline: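 Male C57BL/6 mice, from 7 weeks old, given high-fat chow containing 1% w/w orange peel extract for 6 weeks, with 0.65% carnitine in water. Methanol/0.1% DMSO extracts were run by UHPLC on a C30 column at 40 °C, 0.1% formic acid water/acetonitrile gradient 2–100% B, 0.2 mL min−1, with Q-Exactive Orbitrap detection. Metabolites were assigned to parent PMFs by key-ion patterns.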

Structure (SMILES) | Detection in the brain [2] | Detection in plasma [2] | Detection in the testes ([2]; testes) | Detection in the kidney [2] | Detection in the liver [2] | further results
COc1cc(-c2cc(=O)c3c(OC)c(OC)c(OC)c(OC)c3o2)ccc1O [4′-demethylnobiletin] | – | – | – | – | – | Detection in the brain [1]: detected in the brain
COc1ccc(-c2cc(=O)c3cc(OC)c(OC)c(OC)c3o2)cc1OC [PMF 1, 6,7,8,3′,4′-pentamethoxyflavone] | found | detected | detected | – | – | –
COc1ccc(-c2cc(=O)c3c(OC)c(OC)c(OC)c(OC)c3o2)cc1OC [PMF 3, nobiletin] | found | detected | not detected | detected | detected | Acetylcholinesterase activity (acetylcholinesterase): enhanced; Urine–peel ratio relative to other non-hydroxylated PMFs ([2]; urine): approximately two times higher; Effect on spatial learning impairments induced by Aβ1-42, Morris water maze test [3]: prevent spatial learning impairments; Extent of metabolism among the 11 PMFs [4]: most extensively metabolized
COc1ccc(-c2oc3c(OC)c(OC)c(OC)c(OC)c3c(=O)c2OC)cc1OC [PMF 5, 3,5,6,7,8,3′,4′-heptamethoxyflavone] | found | detected | not detected | – | detected | –
COc1ccc(-c2cc(=O)c3c(OC)c(OC)c(OC)c(OC)c3o2)cc1 [PMF 6, tangeretin] | found | detected | not detected | detected | detected | –
COc1ccc(-c2cc(=O)c3c(O)c(OC)c(OC)c(OC)c3o2)cc1OC [PMF 8, 5-hydroxy-6,7,8,3′,4′-pentamethoxyflavone] | not detected | – | detected | detected | detected | Feces-peel ratio relative to that of PMF 11 ([2]; feces): twice as high; Testes-to-peel ratio relative to the detected major PMFs 1 and 4 ([2]; testes): 10 to 14 times; Extent of metabolism among the 11 PMFs [4]: most extensively metabolized
COc1ccc(-c2oc3c(OC)c(OC)cc(O)c3c(=O)c2OC)cc1OC [PMF 9, 5-hydroxy-3,7,8,3′,4′-pentamethoxyflavone] | not detected | – | – | – | detected | –
COc1ccc(-c2cc(=O)c3c(OC)c(OC)c(OC)cc3o2)cc1OC [PMF 10, sinensetin] | found | – | – | – | detected | –
COc1ccc(-c2oc3c(OC)c(OC)c(OC)c(O)c3c(=O)c2OC)cc1OC [PMF 11, 5-hydroxy-3,6,7,8,3′,4′-hexamethoxyflavone] | not detected | – | – | – | not detected | –
